# Laboratory results as given in ChEMBL document CHEMBL1125368, “Thiophene systems. 14. Synthesis and antihypertensive activity of novel 7-(cyclic amido)-6-hydroxythieno[3,2-b]pyrans and related compounds as new potassium channel activators” (1992).
# Experiments:
# Assay type in all cases: functional
# Oryctolagus cuniculus [1] = species: Oryctolagus cuniculus; experiment: The compound was tested for increase in [86Rb+] efflux in rabbit isolated mesenteric artery over basal rate at a concentration of 100 uM
# Procedure, shortened: (§1)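 Vessel rings from freshly killed rabbits, held on steel wires in physiological buffer at 37 °C gassed with 95% O2/5% CO2. Rings loaded with 86Rb (4-5 μCi/mL) for 3-4 h, then moved in pairs through 4 mL buffer tubes every 10 min. Basal efflux taken over 30-40 min, followed by test compound in about five vials, then compound-free washout for 10-20 min. Efflux aliquots and overnight-digested tissue counted by liquid scintillation.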
# Rattus norvegicus [2] = experiment: Maximal change in rat mean arterial blood pressure after 20 mg/kg p.o.; conditions: route oral
# Procedure, shortened: (§2)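 Conscious SHR with an arterial catheter exteriorized at the nape, held in Bollman restraint cages after a 60-min postsurgical recovery. Only rats with MAP >150 mmHg were used. Single oral gavage dose in distilled water (range 0.003-20 mg/kg), pressure monitored continuously for 4 h by transducer. Maximal % change from predrug MAP over 240 min, N ≥ six rats. ED30 from regression over the linear part of the dose-response, with 95% confidence limits.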
# Rattus norvegicus [3] = experiment: The compound was tested for antihypertensive activity measured as maximal change in mean arterial blood pressure(MAP), after oral administration of 1 mg/kg of the compound.; procedure, shortened: as §2
# Oryctolagus cuniculus [4] = species: Oryctolagus cuniculus; experiment: The compound was tested for increase in [86Rb+] efflux in rabbit isolated mesenteric artery over basal rate at a concentration of 10 uM; procedure, shortened: as §1
# Oryctolagus cuniculus [5] = species: Oryctolagus cuniculus; experiment: The compound was tested for increase in [86Rb+] efflux in rabbit isolated mesenteric artery over basal rate at a concentration of 30 uM.; procedure, shortened: as §1
# Oryctolagus cuniculus [6] = species: Oryctolagus cuniculus; experiment: The compound was tested for increase in [86Rb+] efflux in rabbit isolated mesenteric artery over basal rate at a concentration of 30 uM; procedure, shortened: as §1
# Rattus norvegicus [7] = species: Rattus norvegicus; experiment: The compound was tested for 30% reduction in mean arterial blood pressure(MAP); procedure, shortened: as §2
# Oryctolagus cuniculus [8] = species: Oryctolagus cuniculus; experiment: The compound was tested for increase in [86Rb+] efflux in rabbit isolated mesenteric artery over basal rate at a concentration of 10 uM.; procedure, shortened: as §1
# Oryctolagus cuniculus [9] = species: Oryctolagus cuniculus; experiment: The compound was tested for increase in [86Rb+] efflux in rabbit isolated mesenteric artery over basal rate at a concentration of 1 uM.; procedure, shortened: as §1
# Oryctolagus cuniculus [10] = species: Oryctolagus cuniculus; experiment: The compound was tested for increase in [86Rb+] efflux in rabbit isolated mesenteric artery over basal rate at a concentration of 100 uM.; procedure, shortened: as §1
# Oryctolagus cuniculus [11] = species: Oryctolagus cuniculus; experiment: The compound was tested for increase in [86Rb+] efflux in rabbit isolated mesenteric artery over basal rate at a concentration of 3 uM; procedure, shortened: as §1
# Rattus norvegicus [12] = experiment: The compound was tested for antihypertensive activity measured as maximal change in mean arterial blood pressure(MAP), after oral administration of 20 mg/kg of the compound.; procedure, shortened: as §2
# Oryctolagus cuniculus [13] = species: Oryctolagus cuniculus; experiment: The compound was tested for increase in [86Rb+] efflux in rabbit isolated mesenteric artery over basal rate at a concentration of 100 uM( Values in parentheses indicates 95%confidence limits); procedure, shortened: as §1
# Oryctolagus cuniculus [14] = species: Oryctolagus cuniculus; experiment: The compound was tested for increase in [86Rb+] efflux in rabbit isolated mesenteric artery over basal rate at a concentration of 3 uM.; procedure, shortened: as §1
# [15] = Rattus norvegicus, Arterial blood, read-out: ED30
smiles,measurement,setting,value
CC1(C)Oc2ccsc2[C@@H](N2CCCCC2)[C@@H]1O,Increase,Oryctolagus cuniculus [1],0%
same,Change,Rattus norvegicus [2],-6%
CC1(C)C=C(N2CCCCC2=O)c2sc([N+](=O)[O-])cc2O1,Change,Rattus norvegicus [2],-5%
CC1(C)Oc2cc(C(=O)c3ccccc3)sc2[C@@H](N2CCCC2=O)[C@@H]1O,Change,Rattus norvegicus [3],-4%
same,Increase,Oryctolagus cuniculus [4],0%
same,Increase,Oryctolagus cuniculus [1],58%
same,Increase,Oryctolagus cuniculus [5],33%
same,Change,Rattus norvegicus [2],-50%
CC(=O)c1cc2c(s1)[C@@H](N1CCCC1=O)[C@H](O)C(C)(C)O2,Increase,Oryctolagus cuniculus [4],37%
same,Increase,Oryctolagus cuniculus [1],57%
same,Increase,Oryctolagus cuniculus [6],40%
same,Change,Rattus norvegicus [2],-62%
same,ED30,Rattus norvegicus [7]; [15],0.2 mg/kg
CC1(C)Oc2cc([N+](=O)[O-])sc2[C@@H](N2CCCCC2=O)[C@@H]1O (stereo in doubt; 41),Change,Rattus norvegicus [3]; 1 mg/kg,-63%
same,Increase,Oryctolagus cuniculus [8],80%
same,Increase,Oryctolagus cuniculus [9],26%
same,Increase,Oryctolagus cuniculus [10],53%
same,Increase,Oryctolagus cuniculus [11],66%
same,Increase,Oryctolagus cuniculus [5],91%
same,ED30,Rattus norvegicus [7],0.013 mg/kg
CC1(C)Oc2cc([N+](=O)[O-])sc2[C@@H](N2CCNC2=O)[C@@H]1O,Change,Rattus norvegicus [12],-3%
CC1(C)Oc2cc(C(=O)O)sc2[C@@H](N2CCCCC2=O)[C@@H]1O,Change,Rattus norvegicus [12],-9%
CC(=O)c1cc2c(s1)[C@@H](N1CCCCC1=O)[C@H](O)C(C)(C)O2,Increase,Oryctolagus cuniculus [4],13%
same,Increase,Oryctolagus cuniculus [1],26%
same,Increase,Oryctolagus cuniculus [6],38%
same,Change,Rattus norvegicus [2],-67%
same,ED30,Rattus norvegicus [7]; [15],0.09 mg/kg
CN(C)C(=O)c1cc2c(s1)[C@@H](N1CCCCC1=O)[C@H](O)C(C)(C)O2,Change,Rattus norvegicus [3],-7%
same,Change,Rattus norvegicus [12],-63%
same,Increase,Oryctolagus cuniculus [1],32%
COC(=O)c1cc2c(s1)[C@@H](N1CCCC1=O)[C@H](O)C(C)(C)O2,Change,Rattus norvegicus [2],-31%
CC1(C)Oc2cc([N+](=O)[O-])sc2[C@@H](N2CCCC2=O)[C@@H]1O,Increase,Oryctolagus cuniculus [8],67%
same,Increase,Oryctolagus cuniculus [9],48%
same,Increase,Oryctolagus cuniculus [1],114%
same,Increase,Oryctolagus cuniculus [5],110%
same,Change,Rattus norvegicus [2],-60%
same,ED30,Rattus norvegicus [7]; [15],0.19 mg/kg
CC1(C)Oc2cc([N+](=O)[O-])sc2[C@@H](N2CCCCCC2=O)[C@@H]1O,Change,Rattus norvegicus [12],-34%
same,Increase,Oryctolagus cuniculus [6],25%
CC1(C)Oc2cc([N+](=O)[O-])sc2[C@@H](N2CCCNC2=O)[C@@H]1O,Change,Rattus norvegicus [12],-7%
CC1(C)C=C(N2CCCCC2)c2sc([N+](=O)[O-])cc2O1,Change,Rattus norvegicus [2],-17%
CC1(C)Oc2ccsc2[C@@H](N2CCCCC2=O)[C@@H]1O,Increase,Oryctolagus cuniculus [4],7%
same,Increase,Oryctolagus cuniculus [1],40%
same,Increase,Oryctolagus cuniculus [5],26%
same,Change,Rattus norvegicus [2],-53%
CC1(C)C=C(n2ccccc2=O)c2sc([N+](=O)[O-])cc2O1,Change,Rattus norvegicus [2],-14%
CC1(C)Oc2cc(C#N)sc2[C@@H](N2CCCCC2=O)[C@@H]1O,Change,Rattus norvegicus [12],-66%
same,Increase,Oryctolagus cuniculus [1],0%
same,Increase,Oryctolagus cuniculus [5],11%
same,ED30,Rattus norvegicus [7]; [15],0.03 mg/kg
Cc1cc2c(s1)[C@@H](N1CCCC1=O)[C@H](O)C(C)(C)O2,Change,Rattus norvegicus [2],-28%
CC1(C)Oc2cc(C(N)=O)sc2[C@@H](N2CCCCC2=O)[C@@H]1O,Increase,Oryctolagus cuniculus [4],73%
same,Increase,Oryctolagus cuniculus [1],92%
same,Increase,Oryctolagus cuniculus [5],75%
same,Change,Rattus norvegicus [2],-68%
same,ED30,Rattus norvegicus [7]; [15],0.2 mg/kg
CC1(C)Oc2ccc(C#N)cc2[C@@H](N2CCCC2=O)[C@@H]1O [LEVCROMAKALIM],Increase,Oryctolagus cuniculus [4],46%
same,Increase,Oryctolagus cuniculus [13],104%
same,Increase,Oryctolagus cuniculus [11],41%
same,Increase,Oryctolagus cuniculus [6],73%
same,ED30,Rattus norvegicus [7]; [15],0.19 mg/kg
CC1(C)Oc2cc([N+](=O)[O-])sc2[C@@H](N2Cc3ccccc3C2=O)[C@@H]1O,Change,Rattus norvegicus [3],-58%
same,Change,Rattus norvegicus [2],-61%
same,ED30,Rattus norvegicus [7]; [15],0.22 mg/kg
CC1(C)Oc2cc(Br)sc2[C@@H](N2CCCCC2=O)[C@@H]1O,Increase,Oryctolagus cuniculus [6],42%
same,Change,Rattus norvegicus [2],-64%
CC1(C)Oc2cc([N+](=O)[O-])sc2[C@@H](N2CCCCC2=O)[C@@H]1O (relative stereo),Change,Rattus norvegicus [12],-24%
CC1(C)Oc2cc([N+](=O)[O-])sc2[C@@H](N2CCCCC2=O)[C@@H]1O (stereo in doubt; 32),Increase,Oryctolagus cuniculus [14],41%
same,Increase,Oryctolagus cuniculus [4],56%
same,Increase,Oryctolagus cuniculus [6],60%
same,Change,Rattus norvegicus [2],-65%
same,ED30,Rattus norvegicus [7],0.015 mg/kg
CC1(C)Oc2ccsc2[C@@H](N2CCCCCC2=O)[C@@H]1O,Change,Rattus norvegicus [12],-12%
same,Increase,Oryctolagus cuniculus [1],0%
COC(=O)c1cc2c(s1)[C@@H](N1CCCCC1=O)[C@H](O)C(C)(C)O2,Increase,Oryctolagus cuniculus [1],63%
same,Increase,Oryctolagus cuniculus [5],51%
same,Change,Rattus norvegicus [2],-37%
CC1(C)C=C(n2ccccc2=O)c2cc(C#N)ccc2O1 [BIMAKALIM],ED30,Rattus norvegicus [7]; [15],0.01 mg/kg
CC1(C)Oc2cc([N+](=O)[O-])sc2[C@@H](n2ccccc2=O)[C@@H]1O,Change,Rattus norvegicus [3],-10%
same,Change,Rattus norvegicus [12],-57%
same,Increase,Oryctolagus cuniculus [6],0%
CC1(C)Oc2cc(C(=O)OCc3ccccc3)sc2[C@@H](N2CCCC2=O)[C@@H]1O,Change,Rattus norvegicus [2],-14%
CNC(=O)c1cc2c(s1)[C@@H](N1CCCCC1=O)[C@H](O)C(C)(C)O2.O,Change,Rattus norvegicus [12],-29%
same,Increase,Oryctolagus cuniculus [10],25%
CC1(C)Oc2ccsc2[C@@H](N2CCCC2)[C@@H]1O,Increase,Oryctolagus cuniculus [1],0%
same,Change,Rattus norvegicus [2],-14%
CC1(C)Oc2cc(C#N)sc2[C@@H](N2CCCC2=O)[C@@H]1O,Change,Rattus norvegicus [2],-67%
same,ED30,Rattus norvegicus [7]; [15],0.07 mg/kg
CC1(C)Oc2cc([N+](=O)[O-])sc2[C@@H](N2CCCCC2=O)[C@@H]1O (stereo in doubt; 40),Change,Rattus norvegicus [3]; 1 mg/kg,-19%
same,Increase,Oryctolagus cuniculus [9],2%
same,Increase,Oryctolagus cuniculus [4],19%
same,Increase,Oryctolagus cuniculus [1],19%
same,Increase,Oryctolagus cuniculus [5],11%
same,ED30,Rattus norvegicus [7],1.9 mg/kg
CC1(C)Oc2ccsc2[C@@H](N2CCCC2=O)[C@@H]1O,Increase,Oryctolagus cuniculus [4],0%
same,Increase,Oryctolagus cuniculus [1],25%
same,Increase,Oryctolagus cuniculus [5],8%
same,Change,Rattus norvegicus [2],-55%
same,ED30,Rattus norvegicus [7]; [15],5.03 mg/kg
CC1(C)Oc2cc(C(=O)C(F)(F)F)sc2[C@@H](N2CCCC2=O)[C@@H]1O,Change,Rattus norvegicus [3],-55%
same,Change,Rattus norvegicus [2],-68%
CC1(C)Oc2cc(Br)sc2[C@@H](N2CCCC2=O)[C@@H]1O,Change,Rattus norvegicus [3],-3%
same,Increase,Oryctolagus cuniculus [4],65%
same,Increase,Oryctolagus cuniculus [1],90%
same,Increase,Oryctolagus cuniculus [6],64%
same,Change,Rattus norvegicus [2],-43%
CC1(C)Oc2cc([N+](=O)[O-])sc2[C@@H](N2CC(=O)NCC2=O)[C@@H]1O,Change,Rattus norvegicus [12],-4%
same,Increase,Oryctolagus cuniculus [1],0%
